As usually defined, the T/C is the ratio of treated to control.

“And” between values parts separate entries of the source, which are not always exact repeats. Equal entries are not always repeated.

The target in one assay is Estrogen receptor (Bos taurus) (UniProt Q9XSB5+P49884). In words: Relative binding affinity for the calf uterine estrogen receptor by 17-beta-[3H]-estradiol displacement. Format: protein assay. A digest of the protocol: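 Calf uterine cytosol (105000g supernatant, 3 mg/mL protein final) in Tris-EDTA-NaN3 buffer, pH 7.5. Incubated with 5 nM 17β-[3H]estradiol and 10^-9–10^-5 M competitor for 18 h at 4 °C. Dextran-coated charcoal added for 90 min, then supernatant radioactivity counted. Nonspecific binding taken with 5 µM estradiol. RBA = molar ratio of estradiol to competitor at 50% displacement ×100.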
As for `Cc1c(-c2ccc(O)cc2)n(Cc2cccc(Cl)c2)c2ccc(O)cc12`, the relative binding affinity (RBA) is 5.1.

The compound `Cc1ccc(Cn2c(-c3ccc(O)cc3)c(C)c3cc(O)ccc32)cc1` displayed a relative binding affinity (RBA) of 11. `Cc1c(-c2ccc(O)cc2)n(C(=O)c2ccccc2)c2ccc(O)cc12`: the relative binding affinity (RBA) came to 2.4. Compound `Cc1c(-c2ccc(O)cc2)n(CC2CCCCC2)c2ccc(O)cc12` had a relative binding affinity (RBA) of 5.2. Compound `Cc1c(-c2ccc(O)cc2)n(Cc2ccccc2)c2cc(O)ccc12` came in with a relative binding affinity (RBA) of 11. Same read-out and setting: in the case of `Cc1c(-c2ccc(O)cc2)n(-c2ccccc2)c2cc(O)ccc12` it was 7.5; in that of `Cc1c(-c2ccc(O)cc2)n(Cc2ccc(Cl)cc2)c2ccc(O)cc12`, 8. Compound `Cc1c(-c2ccc(O)cc2)n(Cc2ccccc2)c2ccccc12` gave a relative binding affinity (RBA) of 0.55.

Regarding `Cc1c(-c2ccc(O)cc2)n(Cc2ccc(O)cc2)c2ccc(O)cc12`, the relative binding affinity (RBA) came out at 8.

`Cc1c(-c2ccc(O)cc2)n(Cc2ccc(C#N)cc2)c2ccc(O)cc12` had a relative binding affinity (RBA) of 14. Take `Cc1c(-c2ccc(O)cc2)n(Cc2ccccc2)c2ccc(O)cc12`: the relative binding affinity (RBA) was found to be 16.

`Cc1cccc(Cn2c(-c3ccc(O)cc3)c(C)c3cc(O)ccc32)c1` yielded a relative binding affinity (RBA) of 6.6.

The next assay concerns MDA-MB-231. In words: Effect on [3H]thymidine incorporation into estrogen receptor negative MDA-MB 231 human breast carcinoma cells at 1*10e-5 M (ex 1). Format: functional.
In the case of `Cc1c(-c2ccc(O)cc2)n(Cc2ccc(C#N)cc2)c2ccc(O)cc12`, the T/C was 11 ×10^4 per dish.

A further assay relates to MCF7. Put plainly: Effect on [3H]thymidine incorporation into estrogen receptor positive MCF-7 human breast carcinoma cells at 10e-6 M (ex 2). Format: functional. The procedure, abridged: (§1)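 MCF-7 cells kept in MEM with 5% charcoal-stripped newborn calf serum for two weeks. About 2×10^4 cells per well plated, then one day later exposed to compound in 0.1% ethanol. Ethanol-only controls. Medium changed on day 4. Three days later cells labelled with 1 µCi [3H]thymidine per well for 2 h. TCA-insoluble radioactivity per dish counted, mean of six dishes ± SD, expressed as % T/C.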
In the case of `CC/C(=C(\c1ccccc1)c1ccc(OCCN(C)C)cc1)c1ccccc1` [TAMOXIFEN], the T/C was 5.3 ×10^4 per dish.

A further assay concerns MCF7. Put plainly: Effect on [3H]thymidine incorporation into estrogen receptor positive MCF-7 human breast carcinoma cells at 10e-5 M (ex 1). Format: functional. A digest of the protocol: as §1
Background: Dividing cells build labelled thymidine or BrdU into new DNA.
On to `Cc1c(-c2ccc(O)cc2)n(Cc2ccc(C#N)cc2)c2ccc(O)cc12`, for which the T/C is 1.3 ×10^4 per dish.

In another assay the test system is MCF7. Put plainly: Effect on [3H]thymidine incorporation into estrogen receptor positive MCF-7 human breast carcinoma cells at 10e-6 M (ex 1). The class given is functional. A digest of the protocol: as §1
Turning to `Cc1c(-c2ccc(O)cc2)n(Cc2ccccc2)c2ccc(O)cc12`, the T/C was 17.4 ×10^4 per dish.

A further assay relates to MCF7. In words: Effect on [3H]thymidine incorporation into estrogen receptor positive MCF-7 human breast carcinoma cells at 10e-6 M (ex 2).
Consider `Cc1c(-c2ccc(O)cc2)n(Cc2ccc(C#N)cc2)c2ccc(O)cc12`, for which the T/C is 7.8 ×10^4 per dish.

The subject of another assay is MCF7. Put plainly: Effect on [3H]thymidine incorporation into estrogen receptor positive MCF-7 human breast carcinoma cells at 10e-7 M (ex 1). Format: functional. The procedure, abridged:
as §1
As for `Cc1c(-c2ccc(O)cc2)n(Cc2ccccc2)c2ccc(O)cc12`, the T/C was 20.3 ×10^4 per dish.

A further assay has as its system MDA-MB-231. In words: Effect on [3H]thymidine incorporation into estrogen receptor negative MDA-MB 231 human breast carcinoma cells at 5*10e-6 M. The class given is functional.
Consider `Cc1c(-c2ccc(O)cc2)n(Cc2ccc(C#N)cc2)c2ccc(O)cc12`, for which the T/C was 10.5 ×10^4 per dish.

A further assay relates to MDA-MB-231. In words: Effect on [3H]thymidine incorporation into estrogen receptor negative MDA-MB 231 human breast carcinoma cells at 1*10e-6 M. The class given is functional.
As to `Cc1c(-c2ccc(O)cc2)n(Cc2ccc(C#N)cc2)c2ccc(O)cc12`, the T/C is 10.5 ×10^4 per dish.

A further assay relates to MCF7. In words: Effect on [3H]-thymidine incorporation into estrogen receptor positive MCF-7 human breast carcinoma cells at 10e-7 M (ex 1). The class given is functional. A digest of the protocol:
as §1
`CC/C(=C(\c1ccccc1)c1ccc(OCCN(C)C)cc1)c1ccccc1` [TAMOXIFEN]: the T/C is 4.5 ×10^4 per dish.

The test system of another assay is MCF7. Put plainly: Effect on [3H]-thymidine incorporation into estrogen receptor positive MCF-7 human breast carcinoma cells at 10e-6 M (exp 1). The class given is functional. A digest of the protocol:
as §1
Take `CC/C(=C(\c1ccccc1)c1ccc(OCCN(C)C)cc1)c1ccccc1` [TAMOXIFEN]: the T/C is 2.2 ×10^4 per dish.

The next assay relates to MCF7. Put plainly: Effect on [3H]thymidine incorporation into estrogen receptor positive MCF-7 human breast carcinoma cells at 10e-7 M (ex 2).
In the case of `Cc1c(-c2ccc(O)cc2)n(Cc2ccc(C#N)cc2)c2ccc(O)cc12`, the T/C was 17.3 ×10^4 per dish.

Another assay concerns MCF7. In words: Effect on [3H]thymidine incorporation into estrogen receptor positive MCF-7 human breast carcinoma cells at 10e-7 M (experiment 2). Format: functional. The procedure, abridged:
as §1
Regarding `CC/C(=C(\c1ccccc1)c1ccc(OCCN(C)C)cc1)c1ccccc1` [TAMOXIFEN], the T/C was 6.7 ×10^4 per dish and 10.8 ×10^4 per dish.

Source of the values: ChEMBL document CHEMBL1123659, “2-Phenylindoles. Effect of N-benzylation on estrogen receptor affinity, estrogenic properties, and mammary tumor inhibiting activity” (J Med Chem, 1987).
